# Columns and labels:
# [1] = biological target: Nischarin (Rattus norvegicus, UniProt Q4G017); experiment: Displacement of [125I]-p-iodoclonidine from I1 receptor imidazoline binding site in Sprague-Dawley rat kidney cell membranes after 30 mins by liquid scintillation counting
# How it was run: (§1)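 Radioligand competition binding with pKi determined by displacement. I1 sites: [125I]-p-iodoclonidine on rat kidney membranes. I2 sites: [3H]-2-BFI on rat brain membranes. α2-ARs: [3H]-RX821002 on rat brain membranes.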
# [2] = Displacement of [3H]-2-BFI from I2 receptor imidazoline binding site in Sprague-Dawley rat brain membranes after 30 mins by liquid scintillation counting; type: cell membranes, Membrane; how it was run: as §1
# [3] = biological target: T1, Alpha-2B adrenergic receptor (Homo sapiens, UniProt P18089); experiment: Agonist activity at human alpha2b-AR expressed in CHO cells assessed as rate of acidification after 240 mins by cytosensor microphysiometric analysis; type: cell-based
# T1 sequence (P18089 whole entry): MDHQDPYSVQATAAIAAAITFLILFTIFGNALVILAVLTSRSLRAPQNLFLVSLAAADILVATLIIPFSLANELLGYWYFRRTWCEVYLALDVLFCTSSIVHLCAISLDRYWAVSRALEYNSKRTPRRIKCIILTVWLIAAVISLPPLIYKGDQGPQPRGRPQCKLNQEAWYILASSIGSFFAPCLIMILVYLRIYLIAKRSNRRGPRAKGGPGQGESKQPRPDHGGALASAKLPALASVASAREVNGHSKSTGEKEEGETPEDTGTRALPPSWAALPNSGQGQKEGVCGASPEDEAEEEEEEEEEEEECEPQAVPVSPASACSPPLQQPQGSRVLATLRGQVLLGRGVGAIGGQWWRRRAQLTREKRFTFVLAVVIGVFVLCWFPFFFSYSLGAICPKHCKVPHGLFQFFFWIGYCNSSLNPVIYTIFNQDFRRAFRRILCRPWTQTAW
# How it was run: (§2)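 Functional assay in CHO cells stably expressing a single human α2-AR subtype (α2A, α2B or α2C), read on a Cytosensor microphysiometer. Outputs are pEC50, intrinsic activity and, for antagonism, pKb. Intrinsic activity is expressed as a fraction of the full agonist (−)-noradrenaline, set at 1. Values are mean ± SEM of 3–5 separate experiments.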
# [4] = biological target: T2, Alpha-2C adrenergic receptor (Homo sapiens, UniProt P18825); experiment: Agonist activity at human alpha2c-AR expressed in CHO cells assessed as rate of acidification after 240 mins by cytosensor microphysiometric analysis; type: cell-based; how it was run: as §2
# T2 sequence (P18825 whole entry): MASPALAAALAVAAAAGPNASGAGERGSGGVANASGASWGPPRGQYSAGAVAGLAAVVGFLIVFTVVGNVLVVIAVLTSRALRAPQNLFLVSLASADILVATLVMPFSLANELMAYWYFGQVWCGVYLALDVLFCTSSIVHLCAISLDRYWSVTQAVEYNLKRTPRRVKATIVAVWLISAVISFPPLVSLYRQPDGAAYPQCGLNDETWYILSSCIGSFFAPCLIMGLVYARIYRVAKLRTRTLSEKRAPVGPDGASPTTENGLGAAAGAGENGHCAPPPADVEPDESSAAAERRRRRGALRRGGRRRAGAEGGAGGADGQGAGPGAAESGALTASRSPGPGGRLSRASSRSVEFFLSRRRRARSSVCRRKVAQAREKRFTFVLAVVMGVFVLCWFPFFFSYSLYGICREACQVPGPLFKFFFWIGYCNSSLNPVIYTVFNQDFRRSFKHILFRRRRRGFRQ
# [5] = biological target: T3, Alpha-2A adrenergic receptor (Homo sapiens) (UniProt P08913); experiment: Antagonist activity at human alpha2a-AR expressed in CHO cells assessed as inhibition of (-)-noradrenaline-induced acidification rate after 240 mins by cytosensor microphysiometric analysis; type: cell-based; how it was run: as §2
# T3 sequence (whole entry): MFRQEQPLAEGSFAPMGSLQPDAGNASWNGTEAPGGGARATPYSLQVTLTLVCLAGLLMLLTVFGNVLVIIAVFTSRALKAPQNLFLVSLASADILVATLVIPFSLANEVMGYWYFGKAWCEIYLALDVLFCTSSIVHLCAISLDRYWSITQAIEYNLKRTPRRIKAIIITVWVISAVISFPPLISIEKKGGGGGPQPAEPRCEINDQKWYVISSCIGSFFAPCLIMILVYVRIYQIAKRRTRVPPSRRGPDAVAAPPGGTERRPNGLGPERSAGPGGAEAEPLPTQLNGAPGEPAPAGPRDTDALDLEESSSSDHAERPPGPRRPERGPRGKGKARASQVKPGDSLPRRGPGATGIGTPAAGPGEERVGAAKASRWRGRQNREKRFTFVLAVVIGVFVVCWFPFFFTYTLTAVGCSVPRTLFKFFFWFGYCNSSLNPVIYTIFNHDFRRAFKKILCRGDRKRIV
# [6] = Reduction in morphine dependence expression in CD1 mouse assessed as inhibition of naloxone-precipitated jumping at 10 mg/kg, ip administered acutely 15 mins prior to naloxone challenge relative to control; type: functional, organism-based
# [7] = Reduction in morphine dependence expression in CD1 mouse assessed as inhibition of naloxone-precipitated rearing frequency at 5 mg/kg, ip administered acutely 15 mins prior to naloxone challenge relative to control; type: functional, organism-based
# [8] = Reduction in morphine dependence expression in CD1 mouse assessed as inhibition of naloxone-precipitated forepaw tremor frequency at 5 mg/kg, ip administered acutely 15 mins prior to naloxone challenge relative to control; type: functional, organism-based
# [9] = Reduction in morphine dependence expression in CD1 mouse assessed as inhibition of naloxone-precipitated teeth chattering frequency at 5 mg/kg, ip administered acutely 15 mins prior to naloxone challenge relative to control; type: functional, organism-based
# [10] = Reduction in morphine dependence expression in CD1 mouse assessed as inhibition of naloxone-precipitated rearing frequency at 10 mg/kg, ip administered acutely 15 mins prior to naloxone challenge relative to control; type: functional, organism-based
# [11] = Reduction in morphine dependence expression in CD1 mouse assessed as inhibition of naloxone-precipitated teeth chattering frequency at 10 mg/kg, ip administered acutely 15 mins prior to naloxone challenge relative to control; type: functional, organism-based
# [12] = system: Mus musculus; experiment: Reduction in morphine dependence acquisition in CD1 mouse assessed as inhibition of naloxone-precipitated rearing frequency at 5 to 10 mg/kg, ip administered 15 mins prior to each morphine challenge relative to control; type: functional
# How it was run: (§3)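 Mice received i.p. test compound (5 or 10 mg/kg) 15 min before each of repeated morphine injections, with vehicle and morphine-only controls. Withdrawal was then precipitated with naloxone. Jumping frequency and somatic signs (rearing, forepaw tremor, teeth chattering; summed frequency) were scored and compared with the morphine group. Data are mean ± SEM of 6–10 animals.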
# [13] = system: Mus musculus; experiment: Reduction in morphine dependence acquisition in CD1 mouse assessed as inhibition of naloxone-precipitated forepaw tremor frequency at 5 to 10 mg/kg, ip administered 15 mins prior to each morphine challenge relative to control; type: functional; how it was run: as §3
# [14] = system: Mus musculus; experiment: Reduction in morphine dependence acquisition in CD1 mouse assessed as inhibition of naloxone-precipitated teeth chattering frequency at 5 to 10 mg/kg, ip administered 15 mins prior to each morphine challenge relative to control; type: functional; how it was run: as §3
# Sequence of Nischarin (Q4G017 whole entry): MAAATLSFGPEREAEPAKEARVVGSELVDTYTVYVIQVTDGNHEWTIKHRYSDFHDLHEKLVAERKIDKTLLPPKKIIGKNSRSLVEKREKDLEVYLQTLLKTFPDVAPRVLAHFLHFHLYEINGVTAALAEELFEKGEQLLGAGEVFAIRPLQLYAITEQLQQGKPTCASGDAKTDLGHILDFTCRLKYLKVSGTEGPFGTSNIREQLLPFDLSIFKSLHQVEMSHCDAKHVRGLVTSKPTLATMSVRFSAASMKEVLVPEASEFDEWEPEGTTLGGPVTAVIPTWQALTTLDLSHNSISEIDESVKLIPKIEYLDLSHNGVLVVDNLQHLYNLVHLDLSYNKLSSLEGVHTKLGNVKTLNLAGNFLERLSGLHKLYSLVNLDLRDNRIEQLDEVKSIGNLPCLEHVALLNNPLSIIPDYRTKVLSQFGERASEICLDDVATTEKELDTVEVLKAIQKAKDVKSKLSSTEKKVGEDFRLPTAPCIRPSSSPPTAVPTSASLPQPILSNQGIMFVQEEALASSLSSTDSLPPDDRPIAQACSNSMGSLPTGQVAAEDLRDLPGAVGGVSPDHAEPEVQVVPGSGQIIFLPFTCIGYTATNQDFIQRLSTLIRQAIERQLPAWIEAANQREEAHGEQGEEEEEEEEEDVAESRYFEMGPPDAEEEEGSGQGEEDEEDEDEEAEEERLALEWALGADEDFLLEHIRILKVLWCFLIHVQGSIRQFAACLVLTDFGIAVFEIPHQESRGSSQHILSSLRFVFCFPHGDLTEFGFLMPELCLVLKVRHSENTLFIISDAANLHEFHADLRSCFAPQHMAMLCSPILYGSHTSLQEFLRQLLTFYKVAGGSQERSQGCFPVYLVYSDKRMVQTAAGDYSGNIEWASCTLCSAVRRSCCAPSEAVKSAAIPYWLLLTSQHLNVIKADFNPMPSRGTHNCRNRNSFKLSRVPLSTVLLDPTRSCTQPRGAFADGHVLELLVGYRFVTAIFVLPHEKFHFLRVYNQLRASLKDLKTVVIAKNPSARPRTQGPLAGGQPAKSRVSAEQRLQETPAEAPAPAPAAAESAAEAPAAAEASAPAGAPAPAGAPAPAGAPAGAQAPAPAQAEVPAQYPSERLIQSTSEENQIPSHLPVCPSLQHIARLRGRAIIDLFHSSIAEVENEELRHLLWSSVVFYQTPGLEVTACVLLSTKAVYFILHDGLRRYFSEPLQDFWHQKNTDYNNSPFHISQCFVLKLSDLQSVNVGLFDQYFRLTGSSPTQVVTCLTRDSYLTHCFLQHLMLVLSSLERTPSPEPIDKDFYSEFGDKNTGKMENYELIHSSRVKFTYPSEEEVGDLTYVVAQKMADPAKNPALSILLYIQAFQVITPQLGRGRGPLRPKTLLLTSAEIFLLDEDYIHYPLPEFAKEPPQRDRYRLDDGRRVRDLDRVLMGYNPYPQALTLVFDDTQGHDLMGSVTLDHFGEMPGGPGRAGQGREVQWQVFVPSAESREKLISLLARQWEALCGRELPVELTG
smiles,measurement,setting,value
Cc1ccccc1NCC1=NCCN1,Ki,[1],2 nM
same,pKi,[2],8.06
same,EC50,[3],3160 nM
same,EC50,[4],21.9 nM
same,pKb,[5],7.58
same,inhibition,[6],98%
same,inhibition,[7],86%
same,inhibition,[8],86%
same,inhibition,[9],86%
same,inhibition,[10],93%
same,inhibition,[11],93%
same,inhibition (INH),[12],80%
same,inhibition (INH),[13],80%
same,inhibition (INH),[14],80%

# — ChEMBL document CHEMBL3853360, “Combined Interactions with I1-, I2-Imidazoline Binding Sites and α2-Adrenoceptors To Manage Opioid Addiction” (ACS Med Chem Lett, 2016)
